Experiments:
[1] = target: Muscarinic acetylcholine receptor M2 and M5 (Homo sapiens) (UniProt P08172+P08912); assay: Selectivity ratio of Ki for human muscarinic M5 receptor expressed in stable CHO-K1 cells to Ki for human muscarinic M2 receptor expressed in stable CHO-K1 cells; assay type: cell-based
[2] = target: T1, Muscarinic acetylcholine receptor M2 (Homo sapiens, UniProt P08172); assay: Displacement of [3H]-QNB from human muscarinic M2 receptor expressed in stable CHO-K1 cells incubated for 120 mins by radioligand competition binding assay; assay type: cell-based
T1 sequence (P08172 whole entry): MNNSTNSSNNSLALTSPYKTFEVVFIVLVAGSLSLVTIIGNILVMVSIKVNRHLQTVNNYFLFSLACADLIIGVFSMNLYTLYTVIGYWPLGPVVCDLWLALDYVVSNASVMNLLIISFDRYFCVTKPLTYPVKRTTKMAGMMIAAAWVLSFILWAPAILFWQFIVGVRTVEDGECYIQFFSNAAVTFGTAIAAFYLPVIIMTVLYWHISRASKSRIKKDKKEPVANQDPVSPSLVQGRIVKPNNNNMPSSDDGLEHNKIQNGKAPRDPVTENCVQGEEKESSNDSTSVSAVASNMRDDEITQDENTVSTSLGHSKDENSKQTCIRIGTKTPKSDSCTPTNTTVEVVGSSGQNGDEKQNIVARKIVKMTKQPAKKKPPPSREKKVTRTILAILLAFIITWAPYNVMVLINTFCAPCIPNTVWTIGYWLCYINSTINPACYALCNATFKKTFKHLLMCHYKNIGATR

[3] = target: Muscarinic acetylcholine receptors; M2 & M3 (Homo sapiens) (UniProt P20309+P08172); assay: Selectivity ratio of Ki for human muscarinic M3 receptor expressed in stable CHO-K1 cells to Ki for human muscarinic M2 receptor expressed in stable CHO-K1 cells; assay type: cell-based
Muscarinic acetylcholine receptors; M2 & M3 (Homo sapiens), sequence (P20309 whole entry, looked up, one chain of several): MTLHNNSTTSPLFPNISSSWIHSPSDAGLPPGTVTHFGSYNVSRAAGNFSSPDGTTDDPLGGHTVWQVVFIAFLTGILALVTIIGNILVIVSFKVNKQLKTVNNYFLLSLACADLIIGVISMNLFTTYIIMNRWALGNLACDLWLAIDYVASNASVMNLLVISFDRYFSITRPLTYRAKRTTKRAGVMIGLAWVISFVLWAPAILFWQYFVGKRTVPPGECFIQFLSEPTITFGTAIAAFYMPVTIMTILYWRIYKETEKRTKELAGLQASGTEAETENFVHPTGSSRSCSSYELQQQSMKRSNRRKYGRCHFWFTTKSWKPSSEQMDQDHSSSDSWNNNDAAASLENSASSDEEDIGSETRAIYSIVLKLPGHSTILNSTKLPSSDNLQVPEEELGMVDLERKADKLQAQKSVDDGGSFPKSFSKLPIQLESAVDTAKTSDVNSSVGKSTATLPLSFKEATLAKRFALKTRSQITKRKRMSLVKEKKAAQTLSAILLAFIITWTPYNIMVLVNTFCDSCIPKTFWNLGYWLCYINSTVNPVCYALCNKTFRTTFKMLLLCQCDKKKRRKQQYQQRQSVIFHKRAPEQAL

[4] = Selectivity ratio of Ki for muscarinic M1 receptor (unknown origin) expressed in mouse A9L cell membranes to Ki for rat heart muscarinic M2 receptor; assay type: cell-based
[5] = Selectivity ratio of Ki for muscarinic M4 receptor in mouse/rat NG108-15 cells to Ki for rat heart muscarinic M2 receptor; assay type: cell-based
[6] = target: T2, Muscarinic acetylcholine receptor M1 (Homo sapiens, UniProt P11229); assay: Displacement of [3H]-NMS from muscarinic M1 receptor (unknown origin) expressed in mouse A9L cells after 60 mins by scintillation counting method; assay type: cell-based
T2 sequence (P11229 whole entry): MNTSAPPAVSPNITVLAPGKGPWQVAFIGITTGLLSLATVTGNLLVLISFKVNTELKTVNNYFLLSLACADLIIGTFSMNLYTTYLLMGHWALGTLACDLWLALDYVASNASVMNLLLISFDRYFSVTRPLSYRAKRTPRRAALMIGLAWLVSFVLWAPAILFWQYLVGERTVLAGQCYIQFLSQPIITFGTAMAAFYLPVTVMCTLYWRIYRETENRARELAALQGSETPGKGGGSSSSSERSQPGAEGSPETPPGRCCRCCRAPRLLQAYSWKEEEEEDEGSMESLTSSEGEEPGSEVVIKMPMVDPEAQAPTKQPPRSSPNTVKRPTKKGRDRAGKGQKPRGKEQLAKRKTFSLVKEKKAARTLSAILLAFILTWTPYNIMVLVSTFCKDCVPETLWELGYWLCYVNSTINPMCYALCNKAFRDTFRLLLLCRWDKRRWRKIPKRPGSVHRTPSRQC

[7] = Displacement of [3H]-NMS from muscarinic M4 receptor in mouse/rat NG108-15 cells after 60 mins by scintillation counting method; assay type: cell-based
[8] = target: T3, Muscarinic acetylcholine receptor M3 (Homo sapiens, UniProt P20309); assay: Displacement of [3H]-NMS from muscarinic M3 receptor (unknown origin) expressed in mouse A9L cell membranes after 60 mins by scintillation counting method
T3 sequence (P20309 whole entry): as the sequence (P20309 whole entry, looked up, one chain of several) above

[9] = Selectivity ratio of Ki for muscarinic M3 receptor (unknown origin) expressed in mouse A9L cell membranes to Ki for rat heart muscarinic M2 receptor; assay type: cell-based
[10] = target: T4, Muscarinic acetylcholine receptor M2 (Rattus norvegicus, UniProt P10980); assay: Displacement of [3H]-NMS from rat heart muscarinic M2 receptor after 60 mins by scintillation counting method
T4 sequence (P10980 whole entry): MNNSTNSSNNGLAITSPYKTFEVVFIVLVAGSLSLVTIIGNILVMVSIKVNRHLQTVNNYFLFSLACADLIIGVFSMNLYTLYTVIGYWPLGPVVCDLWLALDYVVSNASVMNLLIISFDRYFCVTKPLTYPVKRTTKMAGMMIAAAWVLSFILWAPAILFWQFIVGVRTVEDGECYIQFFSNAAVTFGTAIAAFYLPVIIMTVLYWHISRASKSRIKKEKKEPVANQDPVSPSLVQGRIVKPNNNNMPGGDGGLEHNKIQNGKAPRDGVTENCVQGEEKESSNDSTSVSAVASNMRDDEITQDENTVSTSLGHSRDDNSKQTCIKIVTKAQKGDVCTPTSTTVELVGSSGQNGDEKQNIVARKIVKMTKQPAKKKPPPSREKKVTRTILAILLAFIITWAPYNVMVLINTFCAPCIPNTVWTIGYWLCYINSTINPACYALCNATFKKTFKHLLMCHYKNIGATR

[11] = target: T5, Muscarinic acetylcholine receptor M5 (Homo sapiens, UniProt P08912); assay: Displacement of [3H]-NMS from human muscarinic M5 receptor expressed in CHO-K1 cells by scintillation counting method; assay type: cell-based
T5 sequence (P08912 whole entry): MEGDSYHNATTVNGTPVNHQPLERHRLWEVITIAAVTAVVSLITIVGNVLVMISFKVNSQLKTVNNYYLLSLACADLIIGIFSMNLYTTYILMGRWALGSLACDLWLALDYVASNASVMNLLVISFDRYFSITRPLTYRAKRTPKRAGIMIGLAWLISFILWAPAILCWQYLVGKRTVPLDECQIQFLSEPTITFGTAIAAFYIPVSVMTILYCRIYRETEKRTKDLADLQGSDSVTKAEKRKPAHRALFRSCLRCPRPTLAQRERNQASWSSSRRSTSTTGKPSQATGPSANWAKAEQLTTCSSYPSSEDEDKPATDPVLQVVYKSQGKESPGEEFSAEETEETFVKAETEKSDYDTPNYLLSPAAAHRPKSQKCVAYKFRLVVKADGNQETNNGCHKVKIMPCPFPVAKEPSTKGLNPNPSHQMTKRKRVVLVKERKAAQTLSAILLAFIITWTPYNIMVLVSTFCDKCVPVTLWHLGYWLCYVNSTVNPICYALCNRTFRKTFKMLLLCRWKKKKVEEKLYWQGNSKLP
How it was run: (§1)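 [3H]NMS competition binding on intact CHO-hMxR cells in L15 medium with 1% BSA, 3 h at 22 ± 1 °C with gentle shaking. [3H]NMS was 0.2 nM (M1, M2, M3), 0.1 nM (M4) or 0.3 nM (M5). […] Cells were lysed in urea/acetic acid/Triton and counted by liquid scintillation. Ki from Cheng-Prusoff. Triplicates, ≥3 experiments.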

[12] = target: T2, Muscarinic acetylcholine receptor M1; assay: Displacement of [3H]-NMS from human muscarinic M1 receptor expressed in CHO-K1 cells by scintillation counting method; assay type: cell-based; how it was run: as §1
[13] = target: T6, Muscarinic acetylcholine receptor M4 (Homo sapiens, UniProt P08173); assay: Displacement of [3H]-NMS from human muscarinic M4 receptor expressed in CHO-K1 cells by scintillation counting method; assay type: cell-based; how it was run: as §1
T6 sequence (P08173 whole entry): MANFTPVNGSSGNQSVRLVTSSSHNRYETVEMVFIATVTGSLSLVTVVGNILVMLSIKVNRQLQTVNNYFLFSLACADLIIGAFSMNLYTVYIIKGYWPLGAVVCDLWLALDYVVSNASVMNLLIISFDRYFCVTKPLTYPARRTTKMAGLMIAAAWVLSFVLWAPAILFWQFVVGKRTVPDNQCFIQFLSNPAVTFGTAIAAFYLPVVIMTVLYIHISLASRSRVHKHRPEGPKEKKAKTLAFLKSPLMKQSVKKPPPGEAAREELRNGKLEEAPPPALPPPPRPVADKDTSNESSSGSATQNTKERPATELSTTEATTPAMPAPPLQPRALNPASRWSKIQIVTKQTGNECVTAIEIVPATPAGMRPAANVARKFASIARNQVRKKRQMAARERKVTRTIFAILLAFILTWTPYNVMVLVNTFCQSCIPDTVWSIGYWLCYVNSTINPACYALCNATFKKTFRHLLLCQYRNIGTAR

[14] = target: T3, Muscarinic acetylcholine receptor M3; assay: Displacement of [3H]-NMS from human muscarinic M3 receptor expressed in CHO-K1 cells by scintillation counting method; assay type: cell-based; how it was run: as §1
[15] = target: T1, Muscarinic acetylcholine receptor M2; assay: Displacement of [3H]-NMS from human muscarinic M2 receptor expressed in CHO-K1 cells by scintillation counting method; assay type: cell-based; how it was run: as §1

| Structure (SMILES) | Ratio Ki [1] | Ki [2] [µM] | Ratio Ki [3] | Ratio Ki [4] | Ratio Ki [5] | Ki [6] [µM] | pKi [7] | Ki [8] [µM] | Ratio Ki [9] | Ki [10] [µM] | Ki [11] [µM] | Ki [12] [µM] | Ki [13] [µM] | Ki [14] [µM] | Ki [15] [µM] |
| --- | --- | --- | --- | --- | --- | --- | --- | --- | --- | --- | --- | --- | --- | --- | --- |
| Cc1ccccc1C(=O)N1CCC(N2CCC(Cc3ccc(S(=O)(=O)c4cccc(Cl)c4)cc3)CC2)CC1 | 48 | 0.00269 | 172 |  |  |  |  |  |  |  |  |  |  |  |  |
| CCN(CC)CCCCC1CCN(CC(=O)N2c3ccccc3NC(=O)c3ccccc32)CC1 |  |  |  | 13 | 7 | 0.00398 | 8.7 | 0.01 | 37 | 0.000316 |  |  |  |  |  |
| CCCC(C)(C)C(=O)N(CC)CCCC1CCN(CC(=O)N2c3ccc(Cl)cc3C(=O)Nc3cccnc32)CC1 | 48 |  | 26 |  |  |  |  |  |  |  | 1.45 | 1.07 | 0.174 | 0.776 | 0.0302 |
